Results from ChEMBL document CHEMBL1250448, “Inhibitor hijacking of Akt activation” (Nat Chem Biol, 2009).

Experiments:
[1] = target: Protein kinase C gamma type (Homo sapiens) (UniProt P05129); assay: Inhibition of PKCG at 1 uM in presence of 10 uM ATP by Select Screen kinase assay relative to untreated control
Outline: (§1)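 Commercial SelectScreen profiling panel of 220 purified kinases. Each kinase was tested at a single inhibitor concentration of 1 μM, and activity was expressed as percent inhibition.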

[2] = target: Serine/threonine-protein kinase 25 (Homo sapiens) (UniProt O00506); assay: Inhibition of STK25 at 1 uM in presence of 100 uM ATP by Select Screen kinase assay relative to untreated control; outline: as §1
[3] = target: T1, Serine/threonine-protein kinase TAO2 (Homo sapiens) (UniProt Q9UL54); assay: Inhibition of TAOK2 at 1 uM in presence of 10 uM ATP by Select Screen kinase assay relative to untreated control; outline: as §1
T1 sequence (whole entry): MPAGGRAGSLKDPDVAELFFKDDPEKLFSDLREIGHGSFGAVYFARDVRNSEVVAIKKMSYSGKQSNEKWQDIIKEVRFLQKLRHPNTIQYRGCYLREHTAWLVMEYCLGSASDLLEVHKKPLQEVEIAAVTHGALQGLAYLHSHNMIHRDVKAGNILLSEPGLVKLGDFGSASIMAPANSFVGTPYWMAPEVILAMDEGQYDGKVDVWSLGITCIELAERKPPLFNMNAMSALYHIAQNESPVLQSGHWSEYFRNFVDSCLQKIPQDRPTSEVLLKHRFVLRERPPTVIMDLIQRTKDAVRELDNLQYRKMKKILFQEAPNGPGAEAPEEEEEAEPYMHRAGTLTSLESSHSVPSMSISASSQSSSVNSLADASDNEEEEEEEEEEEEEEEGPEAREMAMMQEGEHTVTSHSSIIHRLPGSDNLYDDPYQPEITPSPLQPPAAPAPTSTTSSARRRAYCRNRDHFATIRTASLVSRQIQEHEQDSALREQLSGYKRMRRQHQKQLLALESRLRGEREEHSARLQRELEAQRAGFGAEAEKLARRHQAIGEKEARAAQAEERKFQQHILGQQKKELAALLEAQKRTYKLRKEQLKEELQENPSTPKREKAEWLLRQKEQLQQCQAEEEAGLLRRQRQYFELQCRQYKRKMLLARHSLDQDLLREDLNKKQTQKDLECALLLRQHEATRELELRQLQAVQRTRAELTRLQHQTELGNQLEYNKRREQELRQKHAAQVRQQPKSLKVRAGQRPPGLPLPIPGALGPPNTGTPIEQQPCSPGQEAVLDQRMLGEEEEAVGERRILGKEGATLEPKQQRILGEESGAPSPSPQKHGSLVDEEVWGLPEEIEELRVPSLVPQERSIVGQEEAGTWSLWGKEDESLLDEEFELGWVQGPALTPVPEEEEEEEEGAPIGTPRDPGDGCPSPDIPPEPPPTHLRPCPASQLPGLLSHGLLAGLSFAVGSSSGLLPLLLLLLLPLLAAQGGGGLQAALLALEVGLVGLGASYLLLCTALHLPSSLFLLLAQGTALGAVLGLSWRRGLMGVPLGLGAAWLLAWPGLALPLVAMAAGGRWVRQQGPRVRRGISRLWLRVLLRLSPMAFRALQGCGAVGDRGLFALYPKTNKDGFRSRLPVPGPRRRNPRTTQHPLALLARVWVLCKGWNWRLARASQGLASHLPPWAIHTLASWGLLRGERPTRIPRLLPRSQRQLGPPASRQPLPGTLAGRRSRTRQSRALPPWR

[4] = target: Fibroblast growth factor receptor 3 (Homo sapiens) (UniProt P22607); assay: Inhibition of FGFR3 at 1 uM in presence of 10 uM ATP by Select Screen kinase assay relative to untreated control
Outline: (§2)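 Single-concentration profiling at 1 μM against a panel of 220 purified kinases, run as an outsourced SelectScreen kinase profiling service. Activity is expressed as percent inhibition.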

[5] = target: Tyrosine-protein kinase Lyn (Homo sapiens) (UniProt P07948); assay: Inhibition of LYN B at 1 uM in presence of 10 uM ATP by Select Screen kinase assay relative to untreated control; outline: as §2
[6] = target: High affinity nerve growth factor receptor (Homo sapiens) (UniProt P04629); assay: Inhibition of NTRK1 at 1 uM in presence of 100 uM ATP by Select Screen kinase assay relative to untreated control; outline: as §1
[7] = target: NT-3 growth factor receptor (Homo sapiens) (UniProt Q16288); assay: Inhibition of NTRK3 at 1 uM in presence of 10 uM ATP by Select Screen kinase assay relative to untreated control; outline: as §1
Chain of NT-3 growth factor receptor (Homo sapiens) (Q16288 32-839 limits assumed): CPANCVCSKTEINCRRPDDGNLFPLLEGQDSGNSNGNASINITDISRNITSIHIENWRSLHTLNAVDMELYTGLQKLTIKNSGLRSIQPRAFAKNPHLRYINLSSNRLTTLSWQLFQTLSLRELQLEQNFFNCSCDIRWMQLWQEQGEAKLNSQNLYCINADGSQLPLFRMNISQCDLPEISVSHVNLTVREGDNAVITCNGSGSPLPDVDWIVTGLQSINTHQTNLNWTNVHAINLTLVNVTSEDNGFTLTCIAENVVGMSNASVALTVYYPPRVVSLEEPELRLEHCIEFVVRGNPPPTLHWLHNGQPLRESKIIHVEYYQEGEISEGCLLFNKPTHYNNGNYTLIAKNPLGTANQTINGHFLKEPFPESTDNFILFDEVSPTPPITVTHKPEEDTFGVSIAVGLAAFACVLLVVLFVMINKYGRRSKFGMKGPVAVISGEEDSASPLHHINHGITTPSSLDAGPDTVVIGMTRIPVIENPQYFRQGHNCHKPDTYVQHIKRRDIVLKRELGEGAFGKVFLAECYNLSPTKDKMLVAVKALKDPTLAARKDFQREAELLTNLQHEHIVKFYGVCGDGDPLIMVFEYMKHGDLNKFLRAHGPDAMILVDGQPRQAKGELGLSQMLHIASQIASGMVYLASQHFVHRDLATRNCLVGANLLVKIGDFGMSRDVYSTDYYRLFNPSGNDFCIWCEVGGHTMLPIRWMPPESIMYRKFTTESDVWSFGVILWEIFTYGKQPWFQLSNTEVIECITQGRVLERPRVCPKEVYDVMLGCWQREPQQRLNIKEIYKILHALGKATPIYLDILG

Chain of Serine/threonine-protein kinase 25 (Homo sapiens) (O00506 whole entry, looked up): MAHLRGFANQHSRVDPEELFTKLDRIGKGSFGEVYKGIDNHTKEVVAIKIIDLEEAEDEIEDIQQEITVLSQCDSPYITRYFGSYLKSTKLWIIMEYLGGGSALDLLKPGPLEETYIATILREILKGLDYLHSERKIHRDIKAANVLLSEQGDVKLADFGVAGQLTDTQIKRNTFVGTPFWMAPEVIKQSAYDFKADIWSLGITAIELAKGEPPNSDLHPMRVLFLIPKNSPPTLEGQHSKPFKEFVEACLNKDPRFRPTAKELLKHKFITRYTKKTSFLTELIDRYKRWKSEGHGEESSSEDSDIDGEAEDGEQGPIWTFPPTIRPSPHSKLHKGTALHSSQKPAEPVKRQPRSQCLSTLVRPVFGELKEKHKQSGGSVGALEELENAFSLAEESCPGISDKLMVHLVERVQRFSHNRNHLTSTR
Chain of Fibroblast growth factor receptor 3 (Homo sapiens) (P22607 23-806 limits assumed): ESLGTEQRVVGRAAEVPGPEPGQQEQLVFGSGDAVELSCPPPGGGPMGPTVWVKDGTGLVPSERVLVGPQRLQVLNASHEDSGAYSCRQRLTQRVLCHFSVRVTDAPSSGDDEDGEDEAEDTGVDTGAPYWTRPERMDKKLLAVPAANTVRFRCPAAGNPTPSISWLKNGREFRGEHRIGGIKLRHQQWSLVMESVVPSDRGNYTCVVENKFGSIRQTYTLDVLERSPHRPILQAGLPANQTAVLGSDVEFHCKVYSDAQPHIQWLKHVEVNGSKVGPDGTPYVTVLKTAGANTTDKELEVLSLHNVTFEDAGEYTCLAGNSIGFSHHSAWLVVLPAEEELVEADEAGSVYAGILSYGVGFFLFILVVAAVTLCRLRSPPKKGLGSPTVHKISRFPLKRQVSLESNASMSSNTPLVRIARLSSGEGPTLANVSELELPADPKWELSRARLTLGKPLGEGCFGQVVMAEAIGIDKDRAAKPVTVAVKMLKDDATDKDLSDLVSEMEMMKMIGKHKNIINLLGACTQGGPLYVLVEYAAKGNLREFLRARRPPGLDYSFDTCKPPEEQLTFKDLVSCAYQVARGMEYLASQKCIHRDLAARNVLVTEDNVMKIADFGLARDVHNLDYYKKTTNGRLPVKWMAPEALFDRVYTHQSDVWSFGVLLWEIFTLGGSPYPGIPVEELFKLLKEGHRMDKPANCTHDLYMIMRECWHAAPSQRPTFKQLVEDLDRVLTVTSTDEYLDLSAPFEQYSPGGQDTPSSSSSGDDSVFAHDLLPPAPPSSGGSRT
Chain of Tyrosine-protein kinase Lyn (Homo sapiens) (P07948 2-512 limits assumed): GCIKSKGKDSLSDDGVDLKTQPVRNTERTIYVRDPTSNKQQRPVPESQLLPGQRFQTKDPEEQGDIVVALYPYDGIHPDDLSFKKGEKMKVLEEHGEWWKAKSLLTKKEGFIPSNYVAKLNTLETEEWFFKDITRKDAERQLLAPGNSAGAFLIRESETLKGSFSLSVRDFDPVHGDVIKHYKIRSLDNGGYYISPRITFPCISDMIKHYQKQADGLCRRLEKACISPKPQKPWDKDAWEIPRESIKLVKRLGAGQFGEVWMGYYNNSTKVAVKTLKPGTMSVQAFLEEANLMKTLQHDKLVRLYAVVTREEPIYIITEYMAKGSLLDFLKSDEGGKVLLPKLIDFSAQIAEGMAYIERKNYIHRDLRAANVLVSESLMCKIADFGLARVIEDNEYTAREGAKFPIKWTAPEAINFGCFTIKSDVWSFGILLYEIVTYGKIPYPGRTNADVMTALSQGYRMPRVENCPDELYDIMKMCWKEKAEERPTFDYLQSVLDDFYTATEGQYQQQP
Chain of High affinity nerve growth factor receptor (Homo sapiens) (P04629 33-796 limits assumed): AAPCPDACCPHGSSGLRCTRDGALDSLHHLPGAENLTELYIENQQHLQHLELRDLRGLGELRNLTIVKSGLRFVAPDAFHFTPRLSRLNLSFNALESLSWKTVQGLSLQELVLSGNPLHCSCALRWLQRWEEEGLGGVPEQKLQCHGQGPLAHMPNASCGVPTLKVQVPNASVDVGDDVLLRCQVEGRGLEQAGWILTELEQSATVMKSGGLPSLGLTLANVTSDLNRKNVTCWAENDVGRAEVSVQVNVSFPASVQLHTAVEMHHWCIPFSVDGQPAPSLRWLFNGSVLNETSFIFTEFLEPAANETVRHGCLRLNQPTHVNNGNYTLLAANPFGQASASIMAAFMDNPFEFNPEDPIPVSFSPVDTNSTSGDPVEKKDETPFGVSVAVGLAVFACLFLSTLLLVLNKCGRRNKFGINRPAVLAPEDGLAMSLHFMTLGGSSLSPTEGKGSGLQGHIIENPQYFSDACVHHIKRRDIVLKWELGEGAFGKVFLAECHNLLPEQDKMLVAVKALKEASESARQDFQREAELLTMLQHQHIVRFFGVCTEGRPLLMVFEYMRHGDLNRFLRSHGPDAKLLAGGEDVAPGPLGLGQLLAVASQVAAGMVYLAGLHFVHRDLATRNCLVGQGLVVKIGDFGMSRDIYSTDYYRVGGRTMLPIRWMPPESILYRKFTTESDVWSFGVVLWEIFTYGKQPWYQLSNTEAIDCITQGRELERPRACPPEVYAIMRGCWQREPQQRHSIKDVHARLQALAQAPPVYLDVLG

Structure (SMILES)	inhibition [1] [%]	inhibition [2] [%]	inhibition [3] [%]	inhibition [4] [%]	inhibition [5] [%]	inhibition [6] [%]	inhibition [7] [%]
Cc1n[nH]c2ccc(-c3cncc(OC[C@@H](N)Cc4c[nH]c5ccccc45)c3)cc12	108	102	35	-1	7	42	28
O=C(NCCCNc1nc(Nc2cccc(NC(=O)N3CCCC3)c2)ncc1I)c1cccs1	58	13	82	43	21	84	80
COc1ccccc1N1CCN(c2ncnc3[nH]nc(Br)c23)CC1	28	14	2	23	10	34	37
